Values after ≈ are worked out from the molar mass of the structure shown. Where a SMILES comes first, the peptide text is derived from it. Bridges are numbered along the chain shown (N, C = ends). [ ]: non-standard residue; d: D form. The star is where a group is joined. X1 = CC[C@H](C)CCCCC(=O)*; Dab = NCC[C@H](N)C(=O)O
Key:
Pseudomonas aeruginosa = test: Antibacterial activity against Pseudomonas aeruginosa SVB-B9 assessed as reduction in bacterial growth after 18 hrs by CLSI based broth microdilution assay; type: functional
Escherichia coli [1] = test: Antibacterial activity against multi-drug resistant Escherichia coli MS8345 assessed as reduction in bacterial growth after 18 hrs by CLSI based broth microdilution assay; type: functional
How it was run: (§1)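 CLSI broth microdilution for MIC (with MBC) in polypropylene microtiter plates, inoculum ~5 × 10^5 CFU/mL. Run independently on three occasions. The reported MIC is the lowest concentration on which all three biological replicates agreed.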

Escherichia coli [2] = test: Antibacterial activity against Escherichia coli ATCC 25922 assessed as reduction in bacterial growth after 18 hrs by CLSI based broth microdilution assay; type: functional; how it was run: as §1
Staphylococcus aureus [3] = test: Antibacterial activity against Staphylococcus aureus ATCC 25923 assessed as reduction in bacterial growth after 18 hrs by CLSI based broth microdilution assay; type: functional; how it was run: as §1
Acinetobacter baumannii [4] = test: Antibacterial activity against multi-drug resistant Acinetobacter baumannii AB5075 assessed as reduction in bacterial growth after 18 hrs by CLSI based broth microdilution assay; type: functional; how it was run: as §1
[5] = Cytotoxicity against NHDF cells assessed as reduction in cell viability measured after 24 hrs by MTT assay; type: toxicity, cell-based; conditions: human, read-out: LD50
How it was run: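 Adherent normal human dermal fibroblasts were read by MTT against a DMSO vehicle control. Viability is expressed as percent of untreated controls. At least three independent biological replicates were run, with each concentration in technical duplicate.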

Cyberlindnera jadinii = test: Antifungal activity against Candida utilis SVB-Y1 assessed as reduction in fungal growth after 48 hrs by CLSI based broth microdilution assay; type: functional; conditions: Williopsis jadinii
How it was run: (§2)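 Yeast susceptibility by CLSI broth microdilution (M27), final inoculum 0.5 × 10^3 to 2.5 × 10^3 CFU/mL. Run independently on three occasions; MIC reported as the lowest concentration giving agreement across all three biological replicates.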

Enterococcus faecium = test: Antibacterial activity against vancomycin-resistant Enterococcus faecium RBWH1 assessed as reduction in bacterial growth after 18 hrs by CLSI based broth microdilution assay; conditions: RBWH1, 18 h
Streptococcus pyogenes = test: Antibacterial activity against macrolide- and tetracycline-resistant Streptococcus pyogenes HKU16 assessed as reduction in bacterial growth after 18 hrs by CLSI based broth microdilution assay; type: functional; how it was run: as §1
Candida albicans = test: Antifungal activity against Candida albicans SC5314 assessed as reduction in fungal growth incubated for 48 hrs by CLSI based broth microdilution assay; type: functional; how it was run: as §2
Acinetobacter baumannii [6] = test: Antibacterial activity against Acinetobacter baumannii ATCC 19606 assessed as reduction in bacterial growth after 18 hrs by CLSI based broth microdilution assay; type: functional
Enterococcus faecalis = test: Antibacterial activity against Enterococcus faecalis ATCC 29212 assessed as reduction in bacterial growth after 18 hrs by CLSI based broth microdilution assay; type: functional; how it was run: as §1
Aspergillus fumigatus = test: Antifungal activity against Aspergillus fumigatus SVB-F136 assessed as fungal growth inhibition after 48 hrs by CLSI protocol based microbroth dilution method; type: functional
How it was run: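 Filamentous fungus tested by CLSI broth microdilution with final inoculum 0.4 × 10^4 to 5 × 10^4 CFU/mL. Three independent biological replicates; MIC is the lowest concentration at which all three agreed.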

Staphylococcus aureus [7] = test: Antibacterial activity against methicillin-resistant Staphylococcus aureus USA 300 assessed as reduction in bacterial growth after 18 hrs by CLSI based broth microdilution assay; type: functional; how it was run: as §1
Streptococcus pneumoniae = test: Antibacterial activity against Streptococcus pneumoniae ATCC 49619 assessed as reduction in bacterial growth after 18 hrs by CLSI based broth microdilution assay; type: functional
Klebsiella pneumoniae = test: Antibacterial activity against Klebsiella pneumoniae MS6671 assessed as reduction in bacterial growth after 18 hrs by CLSI based broth microdilution assay; type: functional

| SMILES | MIC (Pseudomonas aeruginosa) | MIC (Escherichia coli [1]) | MIC (Escherichia coli [2]) | MIC (Staphylococcus aureus [3]) | MIC (Acinetobacter baumannii [4]) | CC50 at 24 h [5] | MIC (Cyberlindnera jadinii) | MIC (Enterococcus faecium) | MIC (Streptococcus pyogenes) | MIC (Candida albicans) | MIC (Acinetobacter baumannii [6]) | MIC (Enterococcus faecalis) | MIC (Aspergillus fumigatus) | MIC (Staphylococcus aureus [7]) | MIC (Streptococcus pneumoniae) | MIC (Klebsiella pneumoniae) |
| --- | --- | --- | --- | --- | --- | --- | --- | --- | --- | --- | --- | --- | --- | --- | --- | --- |
| N=C(N)NCCC[C@@H]1C(=O)N(Cc2ccc(-c3ccccc3)cc2)[C@@H](CCCNC(=N)N)C(=O)N1Cc1ccc(-c2ccccc2)cc1 | 64 µM (≈ 41.3 µg/mL) | > 64 µM | 64 µM (≈ 41.3 µg/mL) | 4 µM (≈ 2.58 µg/mL) | > 64 µM | 175 µM | 2 µM (≈ 1.29 µg/mL) | 8 µM (≈ 5.16 µg/mL) | 16 µM (≈ 10.3 µg/mL) | 8 µM (≈ 5.16 µg/mL) | > 64 µM | 16 µM (≈ 10.3 µg/mL) | 64 µM (≈ 41.3 µg/mL) | 4 µM (≈ 2.58 µg/mL) | 16 µM (≈ 10.3 µg/mL) | > 64 µM |
| N=C(N)NCCC[C@H]1C(=O)N(Cc2ccc(-c3ccccc3)cc2)[C@@H](CCCNC(=N)N)C(=O)N1Cc1ccc(-c2ccccc2)cc1 | 8 µM (≈ 5.16 µg/mL) | 8 µM (≈ 5.16 µg/mL) | 8 µM (≈ 5.16 µg/mL) | 4 µM (≈ 2.58 µg/mL) | 16 µM (≈ 10.3 µg/mL) | 63 µM | 4 µM (≈ 2.58 µg/mL) | 8 µM (≈ 5.16 µg/mL) | 8 µM (≈ 5.16 µg/mL) | 4 µM (≈ 2.58 µg/mL) | 64 µM (≈ 41.3 µg/mL) | 2 µM (≈ 1.29 µg/mL) | 8 µM (≈ 5.16 µg/mL) | 4 µM (≈ 2.58 µg/mL) | 8 µM (≈ 5.16 µg/mL) | 32 µM (≈ 20.6 µg/mL) |
| N=C(N)NCCC[C@H]1C(=O)N(Cc2ccccc2)[C@@H](CCCNC(=N)N)C(=O)N1Cc1ccccc1 | > 64 µM | > 64 µM | > 64 µM | > 64 µM | > 64 µM | > 512 µM | > 64 µM | > 64 µM | 64 µM (≈ 31.5 µg/mL) | > 64 µM | > 64 µM | > 64 µM | > 64 µM | > 64 µM | > 64 µM | > 64 µM |
| N=C(N)NCCC[C@@H]1C(=O)N(Cc2ccc(-c3ccccc3)cc2)[C@H](CCCNC(=N)N)C(=O)N1Cc1ccc(-c2ccccc2)cc1 | 8 µM (≈ 5.16 µg/mL) | 16 µM (≈ 10.3 µg/mL) | 8 µM (≈ 5.16 µg/mL) | 4 µM (≈ 2.58 µg/mL) | 32 µM (≈ 20.6 µg/mL) | 99 µM | 4 µM (≈ 2.58 µg/mL) | 4 µM (≈ 2.58 µg/mL) | 8 µM (≈ 5.16 µg/mL) | 2 µM (≈ 1.29 µg/mL) | 64 µM (≈ 41.3 µg/mL) | 4 µM (≈ 2.58 µg/mL) | 8 µM (≈ 5.16 µg/mL) | 4 µM (≈ 2.58 µg/mL) | 8 µM (≈ 5.16 µg/mL) | 64 µM (≈ 41.3 µg/mL) |
| NCCC[C@H]1C(=O)N(Cc2ccc(-c3ccccc3)cc2)[C@@H](CCCN)C(=O)N1Cc1ccc(-c2ccccc2)cc1 |  | 16 µM (≈ 8.97 µg/mL) | 16 µM (≈ 8.97 µg/mL) | 4 µM (≈ 2.24 µg/mL) | 32 µM (≈ 17.9 µg/mL) | 30 µM | 32 µM (≈ 17.9 µg/mL) | 8 µM (≈ 4.49 µg/mL) | 8 µM (≈ 4.49 µg/mL) | 64 µM (≈ 35.9 µg/mL) | 64 µM (≈ 35.9 µg/mL) | 8 µM (≈ 4.49 µg/mL) | 32 µM (≈ 17.9 µg/mL) | 4 µM (≈ 2.24 µg/mL) | 8 µM (≈ 4.49 µg/mL) | 8 µM (≈ 4.49 µg/mL) |
| CC[C@H](C)CCCCC(=O)N[C@@H](CCN)C(=O)N[C@H](C(=O)N[C@@H](CCN)C(=O)N[C@H]1CCNC(=O)[C@H]([C@@H](C)O)NC(=O)[C@H](CCN)NC(=O)[C@H](CCN)NC(=O)[C@H](CC(C)C)NC(=O)[C@@H](Cc2ccccc2)NC(=O)[C@H](CCN)NC1=O)[C@@H](C)O (X1-[Dab]T[Dab][Dab][Dab][dF]L[Dab][Dab]T; lactam 4-C) |  | 4 µM (≈ 4.81 µg/mL) | 0.25 µM (≈ 0.301 µg/mL) | 64 µM (≈ 77 µg/mL) | 0.25 µM (≈ 0.301 µg/mL) | > 512 µM |  | > 64 µM | 32 µM (≈ 38.5 µg/mL) |  | 1 µM (≈ 1.2 µg/mL) | 8 µM (≈ 9.63 µg/mL) |  | 32 µM (≈ 38.5 µg/mL) | 8 µM (≈ 9.63 µg/mL) | 16 µM (≈ 19.3 µg/mL) |
| CC1(C)S[C@@H]2[C@H](NC(=O)[C@H](N)c3ccc(O)cc3)C(=O)N2[C@H]1C(=O)O [AMOXICILLIN] | > 64 µM |  | 16 µM (≈ 5.85 µg/mL) | 1 µM (≈ 0.365 µg/mL) |  | > 512 µM |  | 64 µM (≈ 23.4 µg/mL) | 0.25 µM (≈ 0.0914 µg/mL) |  |  | 8 µM (≈ 2.92 µg/mL) |  | > 64 µM | 0.5 µM (≈ 0.183 µg/mL) |  |
| C[C@@H]1[C@H](O)[C@@H](C)/C=C/C=C/C=C/C=C/C=C/C=C/C=C/[C@H](O[C@@H]2O[C@H](C)[C@@H](O)[C@H](N)[C@@H]2O)C[C@@H]2O[C@](O)(C[C@@H](O)C[C@@H](O)[C@H](O)CC[C@@H](O)C[C@@H](O)CC(=O)O[C@H]1C)C[C@H](O)[C@H]2C(=O)O [AMPHOTERICIN B] |  |  |  |  |  |  | 2 µM (≈ 1.85 µg/mL) |  |  | 1 µM (≈ 0.924 µg/mL) |  |  | 4 µM (≈ 3.7 µg/mL) |  |  |  |
